# Legend:
# Pichia kudriavzevii [1] = assay: Inhibition of Candida krusei ATCC 6258 growth for 24 hours in vitro.; assay type: functional
# How it was run: (§1)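 NCCLS M27-A broth microdilution in RPMI 1640 with L-glutamine and 0.165 M MOPS, pH 7.0. Isolates kept on Sabouraud dextrose agar. Inoculum 5 × 10^3 cfu/mL final. Compounds were diluted in DMSO (≤2% final) and tested in 2-fold dilutions of 1000–0.24 µmol/L. Incubation at 35 °C, OD540 read at 24 and 48 h. MIC = 80% growth inhibition versus control; assays run twice in duplicate.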
# Trichosporon beigelii [2] = assay: Inhibition of Trichosporon beigelli 1188 for 24 hours in vitro.; assay type: functional
# How it was run: (§2)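 Microdilution following NCCLS M27-A. Medium: RPMI 1640 with L-glutamine, 0.165 M MOPS, pH 7.0. Final inoculum 5 × 10^3 cfu/mL. Compounds dissolved in DMSO, final ≤2%, serially halved from 1000 to 0.24 µmol/L. Incubated at 35 °C and read at 24 and 48 h. MIC defined as 80% inhibition of control growth; run twice in duplicate.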
# Candida parapsilosis [3] = assay: Inhibition of Candida parapsilosis ATCC 22019 growth for 24 hours in vitro.; assay type: functional; how it was run: as §1
# Pichia kudriavzevii [4] = assay: Inhibition of Candida krusei E28 growth for 48 hours in vitro.; assay type: functional; how it was run: as §1
# Lichtheimia corymbifera [5] = assay: In vitro inhibition of Absidia corymbifera 272 growth for 24 hours.; assay type: functional
# How it was run: (§3)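 Filamentous isolates tested by microdilution per NCCLS M27-A in RPMI 1640 plus L-glutamine, buffered with 0.165 M MOPS to pH 7.0. Final inoculum 5 × 10^3 cfu/mL. Compounds in DMSO (final ≤2%), 2-fold series over 1000–0.24 µmol/L. Plates held at 35 °C and read visually after 24 and 48 h. MIC taken as 80% inhibition of control growth; determined twice in duplicate.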
# Candida parapsilosis [6] = assay: Inhibition of Candida parapsilosis ATCC 22019 growth for 48 hours in vitro.; assay type: functional; how it was run: as §1
# Candida albicans [7] = assay: Inhibition of Candida albicans ATCC 90028 for 48 hours in vitro.; assay type: functional; how it was run: as §1
# Clavispora lusitaniae [8] = assay: Inhibition of Candida lusitaniae 2446/I growth for 48 hours in vitro.; assay type: functional; how it was run: as §1
# Pichia kudriavzevii [9] = assay: Inhibition of Candida krusei E28 growth for 24 hours in vitro.; assay type: functional; how it was run: as §1
# Clavispora lusitaniae [10] = assay: Inhibition of Candida lusitaniae 2446/I growth for 24 hours in vitro.; assay type: functional; how it was run: as §1
# Aspergillus fumigatus [11] = assay: Inhibition of Aspergillus fumigatus 231 growth for 48 hours in vitro.; assay type: functional; how it was run: as §3
# Pichia kudriavzevii [12] = assay: Inhibition of Candida krusei ATCC 6258 growth for 48 hours in vitro.; assay type: functional; how it was run: as §1
# Nakaseomyces glabratus [13] = assay: Inhibition of Candida glabrata 20/I growth for 24 hours in vitro.; assay type: functional; how it was run: as §1
# Candida tropicalis [14] = assay: Inhibition of Candida tropicalis 156 growth for 24 hours in vitro.; assay type: functional; how it was run: as §1
# Aspergillus fumigatus [15] = assay: Inhibition of Aspergillus fumigatus 231 growth for 24 hours in vitro.; assay type: functional; how it was run: as §3
# Lichtheimia corymbifera [16] = assay: In vitro inhibition of Absidia corymbifera 272 growth for 48 hours.; assay type: functional; how it was run: as §3
# [17] = Inhibition of Trichophyton mentagrophytes 445 growth for 120 hours in vitro.; assay type: functional, Arthroderma benhamiae
# How it was run: (§4)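 Dermatophyte grown in MOPS-buffered (0.165 M, pH 7.0) RPMI 1640 containing L-glutamine, in an M27-A microdilution format. Inoculum 5 × 10^3 cfu/mL final. Compounds from DMSO stocks (≤2% final), 2-fold dilutions 1000–0.24 µmol/L. Incubated at 35 °C, growth judged visually at 72 and 120 h. MIC endpoint is 80% inhibition relative to control; measured twice in duplicate.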
# Nakaseomyces glabratus [18] = assay: Inhibition of Candida glabrata 20/I growth for 48 hours in vitro.; assay type: functional; how it was run: as §1
# Trichosporon beigelii [19] = assay: Inhibition of Trichosporon beigelli 1188 for 48 hours in vitro.; assay type: functional; how it was run: as §2
# Candida albicans [20] = assay: Inhibition of Candida albicans ATCC 44859 growth for 48 hours in vitro.; assay type: functional; how it was run: as §1
# Candida tropicalis [21] = assay: Inhibition of Candida tropicalis 156 growth for 48 hours in vitro.; assay type: functional; how it was run: as §1
# Candida albicans [22] = assay: Inhibition of Candida albicans ATCC 90028 for 24 hours in vitro.; assay type: functional; how it was run: as §1
# Candida albicans [23] = assay: Inhibition of Candida albicans ATCC 44859 growth for 24 hours in vitro.; assay type: functional; how it was run: as §1
# [24] = Inhibition of Trichophyton mentagrophytes 445 growth for 72 hours in vitro.; assay type: functional, Arthroderma benhamiae; how it was run: as §4
smiles,measurement,setting,value
CC(C)(C)C(=O)OCC1C=C(c2ccc(Cl)c(Cl)c2)C(=O)O1 (stereo in doubt; 2c),MIC,Pichia kudriavzevii [1],7.81 uM l-1
same,MIC,Trichosporon beigelii [2],1.95 uM l-1
same,MIC,Candida parapsilosis [3],3.91 uM l-1
same,MIC,Pichia kudriavzevii [4],7.81 uM l-1
same,MIC,Lichtheimia corymbifera [5],7.81 uM l-1
same,MIC,Candida parapsilosis [6],3.91 uM l-1
same,MIC,Candida albicans [7],1.95 µM
same,MIC,Clavispora lusitaniae [8],3.91 uM l-1
same,MIC,Pichia kudriavzevii [9],3.91 uM l-1
same,MIC,Clavispora lusitaniae [10],1.95 uM l-1
same,MIC,Aspergillus fumigatus [11],3.91 uM l-1
same,MIC,Pichia kudriavzevii [12],31.25 uM l-1
same,MIC,Nakaseomyces glabratus [13],0.49 µM
same,MIC,Candida tropicalis [14],3.91 uM l-1
same,MIC,Aspergillus fumigatus [15],1.95 uM l-1
same,MIC,Lichtheimia corymbifera [16],15.63 uM l-1
same,MIC,[17],0.49 uM l-1
same,MIC,Nakaseomyces glabratus [18],0.98 uM l-1
same,MIC,Trichosporon beigelii [19],7.81 uM l-1
same,MIC,Candida albicans [20],1.95 uM l-1
same,MIC,Candida tropicalis [21],7.81 uM l-1
same,MIC,Candida albicans [22],1.95 uM l-1
same,MIC,Candida albicans [23],0.49 µM
same,MIC,[24],0.24 uM l-1
CC(=O)OCC1C=C(c2cccc(Cl)c2)C(=O)O1 (stereo not drawn),MIC,"Pichia kudriavzevii [1]; Pichia kudriavzevii, ATCC 6258, 24 h, read-out: MIC",3.91 µM
same,MIC,"Trichosporon beigelii [2]; Trichosporon beigelii, 24 h, read-out: MIC",3.91 µM
same,MIC,"Candida parapsilosis [3]; Lodderomyces parapsilosis, ATCC 22019, 24 h, read-out: MIC",7.81 µM
same,MIC,"Pichia kudriavzevii [4]; Pichia kudriavzevii, 48 h, read-out: MIC",7.81 µM
same,MIC,"Lichtheimia corymbifera [5]; Lichtheimia corymbifera, 24 h, read-out: MIC",3.91 µM
same,MIC,"Candida parapsilosis [6]; Lodderomyces parapsilosis, ATCC 22019, 48 h, read-out: MIC",7.81 µM
same,MIC,"Candida albicans [7]; Candida albicans, ATCC 90028, 48 h, read-out: MIC",7.81 µM
same,MIC,"Clavispora lusitaniae [8]; Clavispora lusitaniae, 48 h, read-out: MIC",7.81 µM
same,MIC,"Pichia kudriavzevii [9]; Pichia kudriavzevii, 24 h, read-out: MIC",7.81 µM
same,MIC,"Clavispora lusitaniae [10]; Clavispora lusitaniae, 24 h, read-out: MIC",3.91 µM
same,MIC,"Aspergillus fumigatus [11]; Aspergillus fumigatus, 48 h, read-out: MIC",3.91 µM
same,MIC,"Pichia kudriavzevii [12]; Pichia kudriavzevii, ATCC 6258, 48 h, read-out: MIC",7.81 µM
same,MIC,"Nakaseomyces glabratus [13]; Nakaseomyces glabratus, 24 h, read-out: MIC",< 0.98 µM
same,MIC,"Candida tropicalis [14]; Candida tropicalis, 24 h, read-out: MIC",7.81 µM
same,MIC,"Aspergillus fumigatus [15]; Aspergillus fumigatus, 24 h, read-out: MIC",1.95 µM
same,MIC,"Lichtheimia corymbifera [16]; Lichtheimia corymbifera, 48 h, read-out: MIC",7.81 µM
same,MIC,"[17]; Trichophyton benhamiae, 120 h, read-out: MIC",1.95 µM
same,MIC,"Nakaseomyces glabratus [18]; Nakaseomyces glabratus, 48 h, read-out: MIC",0.98 µM
same,MIC,"Trichosporon beigelii [19]; Trichosporon beigelii, 48 h, read-out: MIC",15.6 µM
same,MIC,"Candida albicans [20]; Candida albicans, ATCC 44859, 48 h, read-out: MIC",3.91 µM
same,MIC,"Candida tropicalis [21]; Candida tropicalis, 48 h, read-out: MIC",15.6 µM
same,MIC,"Candida albicans [22]; Candida albicans, ATCC 90028, 24 h, read-out: MIC",3.91 µM
same,MIC,"Candida albicans [23]; Candida albicans, ATCC 44859, 24 h, read-out: MIC",0.98 µM
same,MIC,"[24]; Trichophyton benhamiae, 72 h, read-out: MIC",1.95 µM

# — ChEMBL document CHEMBL1134691, “3-Phenyl-5-acyloxymethyl-2H,5H-furan-2-ones: synthesis and biological activity of a novel group of potential antifungal drugs” (2001)
